pIC50, pKi: −log10 of the molar value. Each block holds one compound with its values, some of them ahead of it. Activity calls are given as the source filed them. The calls are words filed in the database; no cut-off is given here.
Tests used:
[1] = Decrease of SK1 expression in human PAMSC cells at 100 nM after 24 hrs by Western blot analysis in presence of proteasomal inhibitor MG132; type: functional, cell-based
[2] = Decrease of SK1 expression in human PAMSC cells at 100 nM after 24 hrs by Western blot analysis; type: functional, cell-based
PAMSC [3] = conditions: Homo sapiens, 10 to 100 nM
[4] = target: T1, Sphingosine kinase 2 (Homo sapiens) (UniProt Q9NRA0); assay: Inhibition of purified SK2 (unknown origin) using sphingosine and [gamma-32P]ATP as substrate at 50 uM after 30 mins relative to control
T1 sequence (whole entry): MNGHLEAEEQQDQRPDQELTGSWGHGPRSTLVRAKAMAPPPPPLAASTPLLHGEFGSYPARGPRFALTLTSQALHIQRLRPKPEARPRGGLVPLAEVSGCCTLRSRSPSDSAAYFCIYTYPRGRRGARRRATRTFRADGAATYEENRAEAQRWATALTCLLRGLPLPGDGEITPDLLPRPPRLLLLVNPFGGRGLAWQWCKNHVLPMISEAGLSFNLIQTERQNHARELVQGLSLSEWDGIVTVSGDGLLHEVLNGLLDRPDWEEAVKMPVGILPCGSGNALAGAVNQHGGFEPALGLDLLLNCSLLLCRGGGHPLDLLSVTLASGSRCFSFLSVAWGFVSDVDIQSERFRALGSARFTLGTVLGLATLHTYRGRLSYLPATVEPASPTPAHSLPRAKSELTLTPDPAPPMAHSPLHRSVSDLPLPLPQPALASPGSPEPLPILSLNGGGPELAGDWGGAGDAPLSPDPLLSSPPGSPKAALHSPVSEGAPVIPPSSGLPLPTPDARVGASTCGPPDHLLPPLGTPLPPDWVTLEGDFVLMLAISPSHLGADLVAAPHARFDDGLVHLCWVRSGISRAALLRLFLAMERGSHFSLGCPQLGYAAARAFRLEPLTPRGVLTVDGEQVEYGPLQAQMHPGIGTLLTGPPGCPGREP
Method in brief: (§1)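 Buffer: 20 mM Tris pH 7.4 with EDTA, phosphatase and protease inhibitors, 20% glycerol and 400 mM KCl. Inhibitors were added in DMSO; control was 5% v/v DMSO.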

[5] = target: T1, Sphingosine kinase 2 (Homo sapiens); assay: Activity at purified SK2 (unknown origin) using ATP at 250 uM relative to control
Sphingosine kinase 1 [6] = target: T2, Sphingosine kinase 1 (Homo sapiens, UniProt Q9NYA1); assay: Activity at recombinant SK1 (unknown origin) using ATP at 250 uM relative to control
T2 sequence (Q9NYA1 whole entry): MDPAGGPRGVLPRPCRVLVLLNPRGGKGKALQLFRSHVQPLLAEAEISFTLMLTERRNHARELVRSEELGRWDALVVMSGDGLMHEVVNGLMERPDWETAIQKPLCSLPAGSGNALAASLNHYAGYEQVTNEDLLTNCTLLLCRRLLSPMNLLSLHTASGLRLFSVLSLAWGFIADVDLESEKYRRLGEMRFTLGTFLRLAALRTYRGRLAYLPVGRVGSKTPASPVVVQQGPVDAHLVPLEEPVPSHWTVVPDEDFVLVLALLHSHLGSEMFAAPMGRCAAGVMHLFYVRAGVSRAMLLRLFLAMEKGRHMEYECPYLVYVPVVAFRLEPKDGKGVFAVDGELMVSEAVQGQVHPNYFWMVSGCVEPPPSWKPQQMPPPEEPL

PAMSC [7] = assay: Inhibition of DNA synthesis in human PAMSC cells assessed as [3H]-thymidine incorporation into DNA at 100 nM to 1 uM after 24 hrs; type: functional, cell-based
Method in brief: (§2)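 Pulmonary arterial smooth muscle cells were grown to 60% confluency and quiesced 24 h in basal medium with 0.1% eFCS. They were then treated with inhibitor in DMSO (vehicle 0.1% DMSO) for 48 h in complete medium, with [3H]-thymidine (0.25 µCi/mL) added for the final 24 h. Cells were washed with TCA, solubilised in SDS/NaOH and counted by scintillation. Each concentration was run in triplicate.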

Sphingosine kinase 2 [8] = target: T3, Sphingosine kinase 2 (Homo sapiens, UniProt Q9NRA0); assay: Inhibition of purified SK2 (unknown origin) using sphingosine and [gamma-32P]ATP as substrate after 30 mins; method in brief: as §1
T3 sequence (Q9NRA0 whole entry): T1 sequence (whole entry)

Sphingosine kinase 1 [9] = target: T2, Sphingosine kinase 1; assay: Inhibition of recombinant SK1 (unknown origin) using sphingosine and [gamma-32P]ATP as substrate after 30 mins
[10] = Decrease of SK1 expression in human PAMSC cells at 10 uM after 24 hrs by Western blot analysis; type: functional, cell-based
[11] = Decrease of SK1 expression in human PAMSC cells at 10 uM after 24 hrs by Western blot analysis in presence of proteasomal inhibitor MG132; type: functional, cell-based
PAMSC [12] = assay: Inhibition of DNA synthesis in human PAMSC cells assessed as [3H]-thymidine incorporation into DNA at 300 nM after 24 hrs; type: functional, cell-based; method in brief: as §2
[13] = target: T1, Sphingosine kinase 2 (Homo sapiens); conditions: 50 uM
[14] = target: T1, Sphingosine kinase 2 (Homo sapiens); conditions: 1.5 uM
Sphingosine kinase 2 [15] = target: T3, Sphingosine kinase 2; assay: Inhibition of SK2 (unknown origin)
Method in brief: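 Purified SK2 (37 ng) run 30 min at 30 °C with 10 µM sphingosine complexed to fatty-acid-free BSA (0.2 mg/mL final) and 250 µM [γ-32P]ATP in 10 mM MgCl2. Buffer: 20 mM Tris pH 7.4 with phosphatase/protease inhibitors and 400 mM KCl. Inhibitor added in DMSO; control 5% v/v DMSO. Sphingosine level matches the SK2 Km.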

SMILES: Cc1cc(CS(=O)(=O)c2ccccc2)cc(OCc2ccc(CN3CCC[C@@H]3CO)cc2)c1
- Activity [1]: inactive
- Activity [2]: Active
- inhibition (PAMSC [3]): inactive

- inhibition [4]: 64.5%
SMILES: CCCCCCCCCCCCCC[C@@H](O)[C@@H](O)[C@H](CO)NC(=S)Nc1ccc(F)cc1

- Activity [5]: Active
- Activity (Sphingosine kinase 1 [6]): Active
SMILES: CCCCCCCCCCCCC/C=C\[C@@H](O)[C@@H](N)CO

- pIC50 (Sphingosine kinase 2 [8]): 3.12
- pIC50 (Sphingosine kinase 1 [9]): 5.15
SMILES: CCCCCCCCCCCCCCC[C@@H](O)[C@H](C)N
- Activity (PAMSC [7]): Active
- Activity [10]: Active
- Activity [11]: inactive

- inhibition [4]: Active
- Activity [5]: Active
- Activity (Sphingosine kinase 1 [6]): Active
SMILES: CCCCCCCCCCCCCCC[C@@H](O)[C@H](CO)NC(=S)Nc1cccc(F)c1

- pIC50 (Sphingosine kinase 2 [8]): 4.66
- pIC50 (Sphingosine kinase 1 [9]): 4.16
- inhibition [4]: 80%
- Activity [5]: Active
SMILES: CCCCCCCCCCCCCCC[C@@H](O)[C@H](CO)NC(=S)Nc1cccc(C(F)(F)F)c1
- Activity [10]: inactive

- inhibition [4]: Active
SMILES: CCCCCCCCCCCCC/C=C/[C@@H](O)[C@H](CO)NC(=S)Nc1ccc(C(F)(F)F)cc1

- inhibition [4]: 53.9%
SMILES: CCCCCCCCCCCCCC[C@@H](O)[C@@H](O)[C@H](CO)NC(=O)Nc1ccc(C(F)(F)F)cc1

- pIC50 (Sphingosine kinase 2 [8]): 3.52
- pIC50 (Sphingosine kinase 1 [9]): 4.56
SMILES: CCCCCCCCCCCCCCOCC(O)[C@H](C)N(C)C (single isomer, unassigned)

- Activity (Sphingosine kinase 1 [6]): Active
SMILES: CCCCCCCCCCCCCC[C@H]1OC[C@H](NC(=S)Nc2c(F)c(F)c(F)c(F)c2F)[C@@H]1O

- inhibition [13]: Active
- inhibition [14]: 73.4%
SMILES: CCCCCCCCCCCCc1ccc(C(=O)N2CCC[C@H]2C(=N)N)cc1
- inhibition (PAMSC [12]): inactive

- inhibition [4]: 79.2%
SMILES: CCCCCCCCCCCCC/C=C/[C@@H](O)[C@H](CO)NC(=S)Nc1ccc(F)cc1

- pKi (Sphingosine kinase 2 [15]): 5.00
SMILES: O=C(NCc1ccncc1)C12CC3CC(C1)CC(c1ccc(Cl)cc1)(C3)C2 [ABC-294640]

- Activity (Sphingosine kinase 1 [6]): Active
SMILES: CCCCCCCCCCCCCCC[C@@H](O)[C@H](C)[N+](C)(C)C

Reference: ChEMBL document CHEMBL3132796 (Medchemcomm, 2013)
